The source made the active and inactive calls. No cut-off for these calls is given here.
How the values were obtained:
[1] = system: SH-SY5Y; experiment: Neuroprotective activity in human SH-SY5Y cells assessed as inhibition Abeta25-35-induced reduction of cell viability at 1 uM compound pretreated for 2 hrs before induction cell viability measured after 24 hrs (reference value: 69.77%); format: functional
[2] = system: SH-SY5Y; experiment: Neuroprotective activity in human SH-SY5Y cells assessed as inhibition Abeta25-35-induced reduction of cell viability at 10 uM compound pretreated for 2 hrs before induction cell viability measured after 24 hrs (reference value: 69.77%); format: functional
[3] = system: SH-SY5Y; experiment: Neuroprotective activity in human SH-SY5Y cells assessed as inhibition H2O2-induced damage measured as cell viability at 1 uM measured after 24 hrs; format: functional, cell-based
Outline: (§1)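 Human SH-SY5Y cells were subjected to H2O2-induced damage, with compounds at 1 or 10 μM and L-NAC at 100 μM as the positive control. Cell viability was compared with control and with H2O2-only wells. Data are mean ± SD, n = 3-6.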

[4] = system: SH-SY5Y; experiment: Neuroprotective activity in human SH-SY5Y cells assessed as inhibition H2O2-induced damage measured as cell viability at 10 uM measured after 24 hrs; format: functional; outline: as §1
[5] = Cytotoxicity against human HL60 cells by MTT assay; format: functional, HL-60
Outline: (§2)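 Cells were exposed to compound at 10 μM, and cytotoxicity was expressed as percent inhibition of growth.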

[6] = system: A549; experiment: Cytotoxicity against human A549 cells by MTT assay; format: functional; outline: as §2
[7] = system: SH-SY5Y; experiment: Neuroprotective activity in human SH-SY5Y cells assessed as inhibition OGD-induced injuries measured as cell viability at 10 uM measured after 24 hrs; format: functional
Outline: (§3)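 Oxygen-glucose deprivation (OGD) injury was applied to human SH-SY5Y cells, with compounds at 1 μM or higher. Cell viability, or its increase, was compared with control and with OGD-only wells. Data are mean ± SD, n = 3-6.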

[8] = system: SH-SY5Y; experiment: Neuroprotective activity in human SH-SY5Y cells assessed as inhibition OGD-induced injuries measured as increase in cell viability at 1 uM measured after 24 hrs; format: functional; outline: as §3
[9] = system: SH-SY5Y; experiment: Neuroprotective activity in human SH-SY5Y cells assessed as inhibition Abeta25-35-induced reduction of cell viability at 10 uM after 24 hrs by SRB assay; format: functional
[10] = system: SH-SY5Y; experiment: Neuroprotective activity in human SH-SY5Y cells assessed as inhibition OGD-induced injuries measured as cell viability at 1 uM measured after 24 hrs; format: functional; outline: as §3
[11] = system: SH-SY5Y; experiment: Neuroprotective activity in human SH-SY5Y cells assessed as inhibition H2O2-induced damage measured as cell viability at 100 uM measured after 24 hrs; format: functional; outline: as §1

SMILES | Activity [1] | Activity [2] | other results
OCc1ccc(-c2ccc(-c3noc(Cc4c[nH]c5ccccc45)n3)o2)cc1 | inactive | 92.1% | 
CN(C)c1ccc(-c2ccc(-c3noc(Cc4c[nH]c5ccccc45)n3)o2)cc1 | inactive | inactive | Activity [3]: inactive; Activity [4]: 98%
c1ccc2c(Cc3nc(-c4ccc(-c5ccc(N6CCOCC6)cc5)o4)no3)c[nH]c2c1 | inactive | inactive | 
Cc1ccccc1-c1ccc(-c2noc(Cc3c[nH]c4ccccc34)n2)o1 | inactive | inactive | 
Oc1ccc(-c2ccc(-c3noc(Cc4c[nH]c5ccccc45)n3)o2)cc1 | inactive | inactive | 
Nc1ncc(-c2ccc(-c3noc(Cc4c[nH]c5ccccc45)n3)o2)cn1 | inactive | inactive | inhibition (INH) [5]: 26%; inhibition (INH) [6]: 2%
Nc1ccc(-c2cccc(-c3noc(Cc4c[nH]c5ccccc45)n3)c2)cc1 | inactive | 106% | Activity [7]: inactive
Nc1ccc(-c2ccc(-c3noc(Cc4c[nH]c5ccccc45)n3)o2)cc1 | inactive | 92.4% | inhibition (INH) [5]: 26%; Activity [8]: 18.96%; inhibition (INH) [6]: 2%
Brc1ccc(-c2ccc(-c3noc(Cc4c[nH]c5ccccc45)n3)o2)cc1 | inactive | 83.5% | 
CCCOc1ccc(-c2ccc(-c3noc(Cc4c[nH]c5ccccc45)n3)o2)cc1 | 90% | 115.5% | Activity [3]: inactive; Activity [4]: 98%; Activity [9]: 94%; Activity [7]: 84.1%; Activity [10]: 80.4%
Cc1cccc(-c2ccc(-c3noc(Cc4c[nH]c5ccccc45)n3)o2)c1 | inactive | inactive | 
Clc1ccc(-c2ccc(-c3noc(Cc4c[nH]c5ccccc45)n3)o2)cc1 | inactive | 83.9% | 
Nc1ccc(-c2ccc(-c3noc(Cc4c[nH]c5ccccc45)n3)s2)cc1 | inactive | inactive | 
N#Cc1ccc(-c2ccc(-c3noc(Cc4c[nH]c5ccccc45)n3)o2)cc1 | inactive | 93.3% | 
CCCc1ccc(-c2ccc(-c3noc(Cc4c[nH]c5ccccc45)n3)o2)cc1 | 89.7% | 114.2% | Activity [9]: 96%
Cc1ccc(-c2ccc(-c3noc(Cc4c[nH]c5ccccc45)n3)o2)cc1 | inactive | 80.3% | 
CC(C)c1ccc(-c2ccc(-c3noc(Cc4c[nH]c5ccccc45)n3)o2)cc1 | inactive | 93.3% | 
CCOc1ccc(-c2ccc(-c3noc(Cc4c[nH]c5ccccc45)n3)o2)cc1 | inactive | 89.1% | Activity [3]: inactive; Activity [4]: 98%; Activity [7]: 76.2%; Activity [10]: 80.6%
COc1ccc(-c2ccc(-c3noc(Cc4c[nH]c5ccccc45)n3)o2)cc1 | inactive | 91.5% | Activity [3]: inactive; Activity [4]: 98%
CCc1ccc(-c2ccc(-c3noc(Cc4c[nH]c5ccccc45)n3)o2)cc1 | inactive | 100% | 
CC(=O)N[C@@H](CS)C(=O)O [ACETYLCYSTEINE] |  |  | Activity [11]: 89.2%
Fc1ccc(-c2ccc(-c3noc(Cc4c[nH]c5ccccc45)n3)o2)cc1 | inactive | 84.8% | 
CN1CCN(c2ccc(-c3ccc(-c4noc(Cc5c[nH]c6ccccc56)n4)o3)cc2)CC1 | inactive | inactive | 
c1ccc(-c2ccc(-c3noc(Cc4c[nH]c5ccccc45)n3)o2)cc1 | inactive | inactive | 
O=C(O[C@@H]1Cc2c(O)cc(O)cc2O[C@@H]1c1cc(O)c(O)c(O)c1)c1cc(O)c(O)c(O)c1 [EPIGALOCATECHIN GALLATE] |  | 96.2% | 
CC(C)(C)c1ccc(-c2ccc(-c3noc(Cc4c[nH]c5ccccc45)n3)o2)cc1 | inactive | 92.1% | 

From ChEMBL document CHEMBL3351263, “Synthesis and biological evaluation of novel marine-derived indole-based 1,2,4-oxadiazoles derivatives as multifunctional neuroprotective agents” (2015)
